Data from ChEMBL document CHEMBL1146717, “Investigation of novel fumagillin analogues as angiogenesis inhibitors” (Bioorg Med Chem Lett, 2004).

Assays:
[1] = system: HUVEC; test: Percent remained in HUVEC lysate after 2 hr in presence of epoxide hydrolase (EH) along with inhibitor (Control = 106) used as substrate; Expressed as % remaining; format: functional, Homo sapiens
Procedure, shortened: (§1)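 Epoxide hydrolase (1 mg/mL protein, final) was co-incubated at 37 °C with the compound (2 mM) plus cyclohexene oxide (50 mM) as EH inhibitor. Substrate remaining and hydrolysate were quantified at 3 min, 0.5 h and 2 h as % values, with an estimated error of 10–15%.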

[2] = system: HUVEC; test: Percent remained in HUVEC lysate after 3 min in presence of epoxide hydrolase (EH) (Compound used as hydrolysate); Expressed as % remaining; format: functional, Homo sapiens
Procedure, shortened: (§2)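 Each compound at 2 mM incubated at 37 °C with epoxide hydrolase (1 mg/mL protein, final), alongside a no-enzyme control. Substrate remaining and hydrolysate formed were quantified at 3 min, 0.5 h and 2 h as % values. Estimated measurement error is 10–15%.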

[3] = system: HUVEC; test: Tested for inhibition of the human umbilical vein endothelial cell (HUVEC) proliferation
[4] = system: HUVEC; test: Percent remained in HUVEC lysate after 3 min in presence of epoxide hydrolase (EH) along with inhibitor (Control = 100) (Compound used as substrate); Expressed as % remaining; format: functional, Homo sapiens; procedure, shortened: as §1
[5] = system: HUVEC; test: Percent remained in HUVEC lysate after 3 min in presence of epoxide hydrolase (EH) (Control = 100) (Compound used as substrate); Expressed as % remaining; format: functional, Homo sapiens; procedure, shortened: as §2
[6] = system: HUVEC; test: Percent remained in HUVEC lysate after 0.5 hr in presence of epoxide hydrolase (EH) along with inhibitor (Control = 103) (Compound used as substrate); Expressed as % remaining; format: functional, Homo sapiens; procedure, shortened: as §1
[7] = system: HUVEC; test: Percent remained in HUVEC lysate after 2 hr in presence of epoxide hydrolase (EH) (Compound used as hydrolysate); Expressed as % remaining; format: functional, Homo sapiens; procedure, shortened: as §2
[8] = system: HUVEC; test: Percent remained in HUVEC lysate after 0.5 hr in presence of epoxide hydrolase (EH) (Compound used as hydrolysate); Expressed as % remaining; format: functional, Homo sapiens; procedure, shortened: as §2
[9] = system: HUVEC; test: Percent stability after 4 hr in HUVEC lysate; Expressed as % remaining; format: functional, Homo sapiens
Procedure, shortened: (§3)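 Compound (1 mM) was incubated in HUVEC lysate at 37 °C and sampled at 0, 4 and 20 h. Results are expressed as % of compound remaining, with an estimated measurement error of 10–15%.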

[10] = system: HUVEC; test: Percent remained in HUVEC lysate after 2 hr in presence of epoxide hydrolase (EH) (Control = 100) (Compound used as substrate); Expressed as % remaining; format: functional, Homo sapiens; procedure, shortened: as §2
[11] = system: HUVEC; test: Percent remained in HUVEC lysate after 2 hr in presence of epoxide hydrolase (EH) along with inhibitor (Compound used as hydrolysate); Expressed as % remaining; format: functional, Homo sapiens; procedure, shortened: as §1
[12] = system: HUVEC; test: Percent stability after 4 hr in HUVEC culture medium; expressed as % remaining; format: functional, Homo sapiens
[13] = system: HUVEC; test: Percent stability determined after 20 hr in HUVEC lysate; expressed as % remaining; format: functional, Homo sapiens; procedure, shortened: as §3
[14] = system: HUVEC; test: Percent stability determined after 0 hr in HUVEC lysate; expressed as % remaining; format: functional, Homo sapiens; procedure, shortened: as §3
[15] = system: HUVEC; test: Percent stability after 0 hr in HUVEC culture medium; expressed as % remaining; format: functional, Homo sapiens
[16] = system: HUVEC; test: Percent stability after 20 hr in HUVEC culture medium; expressed as % remaining; format: functional, Homo sapiens
[17] = system: HUVEC; test: Percent remained in HUVEC lysate after 0.5 hr in presence of epoxide hydrolase (EH) along with inhibitor (Compound used as hydrolysate); Expressed as % remaining; format: functional, Homo sapiens; procedure, shortened: as §1
[18] = system: HUVEC; test: Percent remained in HUVEC lysate after 2 hr in presence of epoxide hydrolase (EH) along with inhibitor (Control = 103) (Compound used as substrate); Expressed as % remaining; format: functional, Homo sapiens; procedure, shortened: as §1
[19] = system: HUVEC; test: Percent remained in HUVEC lysate after 0.5 hr in presence of epoxide hydrolase (EH) (Control = 103) (Compound used as substrate); Expressed as % remaining; format: functional, Homo sapiens; procedure, shortened: as §2
[20] = target: Methionine aminopeptidase 2 (Homo sapiens, UniProt P50579); test: Inhibitory activity against Methionine aminopeptidase 2
[21] = system: HUVEC; test: Percent remained in HUVEC lysate after 0.5 hr in presence of epoxide hydrolase (EH) along with inhibitor (Control = 92) (Compound used as substrate); Expressed as % remaining; format: functional, Homo sapiens; procedure, shortened: as §1
[22] = system: HUVEC; test: Percent remained in HUVEC lysate after 3 min in presence of epoxide hydrolase (EH) used as hydrolysate; Expressed as % remaining; format: functional, Homo sapiens; procedure, shortened: as §2
[23] = system: HUVEC; test: Percent remained in HUVEC lysate after 2 hr in presence of epoxide hydrolase (EH) along with inhibitor (Control = 90) (Compound used as substrate); Expressed as % remaining; format: functional, Homo sapiens; procedure, shortened: as §1
[24] = system: HUVEC; test: Percent stability determined after 20 hr in HUVEC lysate; Expressed as % remaining; format: functional, Homo sapiens; procedure, shortened: as §3
[25] = system: HUVEC; test: Percent stability determined after 4 hr in HUVEC culture medium; Expressed as % remaining; format: functional, Homo sapiens
[26] = system: HUVEC; test: Percent stability determined after 0 hr in HUVEC culture medium; Expressed as % remaining; format: functional, Homo sapiens
[27] = system: HUVEC; test: Percent stability determined after 4 hr in HUVEC lysate; Expressed as % remaining; format: functional, Homo sapiens; procedure, shortened: as §3
[28] = system: HUVEC; test: Percent stability determined after 0 hr in HUVEC lysate; Expressed as % remaining; format: functional, Homo sapiens; procedure, shortened: as §3
[29] = system: HUVEC; test: Percent stability determined after 20 hr in HUVEC culture medium; Expressed as % remaining; format: functional, Homo sapiens

Sequence of Methionine aminopeptidase 2 (P50579 whole entry): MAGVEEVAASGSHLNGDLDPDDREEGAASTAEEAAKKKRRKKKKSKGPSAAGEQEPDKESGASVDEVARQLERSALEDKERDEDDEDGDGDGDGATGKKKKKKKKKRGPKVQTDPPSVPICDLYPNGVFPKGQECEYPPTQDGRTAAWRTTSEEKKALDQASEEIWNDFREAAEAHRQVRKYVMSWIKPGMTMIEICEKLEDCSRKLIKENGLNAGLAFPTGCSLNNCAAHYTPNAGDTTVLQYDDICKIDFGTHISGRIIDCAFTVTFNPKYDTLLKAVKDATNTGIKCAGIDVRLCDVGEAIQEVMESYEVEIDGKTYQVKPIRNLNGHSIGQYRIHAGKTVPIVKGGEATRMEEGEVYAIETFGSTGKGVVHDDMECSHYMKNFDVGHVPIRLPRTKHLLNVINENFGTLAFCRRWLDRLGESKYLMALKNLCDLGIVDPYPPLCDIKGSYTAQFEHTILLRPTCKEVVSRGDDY

In the case of `CO[C@@H]1[C@H](OC(N)=O)CC[C@]2(CO2)[C@H]1[C@@]1(C)O[C@@H]1CC=C(C)C`, the Activity [1] is reported as 107%, the Activity [2] is reported as 22% and the EC50 [3] is reported as 0.65 nM. The Activity [4] was 98%, the Activity [5] was 84% and the Activity [6] was 109%. The Activity [7] was 100% and the Activity [8] was 103%.

With `CO[C@@H]1[C@H](OC(N)=O)CC[C@]2(CO2)[C@H]1/C(C)=N/OCc1ccccc1` the Activity [9] was 20%, the Activity [10] was 1% and the Activity [11] was 60%. For the same molecule, the Activity [12] was 90%, the Activity [13] was 3% and the Activity [2] was 93%. For the same molecule, the EC50 [3] was 88 nM, the Activity [4] was 106% and the Activity [14] was 100%. It also gave an Activity [15] of 100%, an Activity [5] of 10% and an Activity [16] of 69%. It also gave an Activity [6] of 95%, an Activity [7] of 100% and an Activity [17] of 15%. For the same molecule, the Activity [8] was 95%, the Activity [18] was 60% and the Activity [19] was 2%.

Molecule `CO[C@@H]1[C@H](OC(=O)/C=C/C=C/C=C/C=C/C(=O)O)CC[C@]2(CO2)[C@H]1[C@@]1(C)O[C@@H]1CC=C(C)C` [FUMAGILLIN] has an IC50 [20] of 0.63 nM and an EC50 [3] of 0.82 nM.

Work on `CO[C@@H]1[C@H](OC(N)=O)CC[C@]2(CO2)[C@H]1/C(C)=C/CC=C(C)C` yielded an Activity [21] of 75%, an Activity [9] of 36% and an Activity [11] of 87%. The Activity [12] was 76%, the Activity [22] was 77% and the Activity [13] was 1%. For the same molecule, the EC50 [3] was 490 nM, the Activity [4] was 108% and the Activity [14] was 100%. For the same molecule, the Activity [15] was 100%, the Activity [5] was 18% and the Activity [16] was 68%. For the same molecule, the Activity [7] was 100%, the Activity [17] was 21% and the Activity [8] was 79%. It also gave an Activity [23] of 5%.

With `CCN1CCN(C(=O)O[C@@H]2CC[C@]3(CO3)[C@@H]([C@@]3(C)O[C@@H]3CC=C(C)C)[C@@H]2OC)CC1` the Activity [24] was 76%, the Activity [25] was 95% and the Activity [26] was 100%. For the same molecule, the Activity [27] was 91%, the Activity [28] was 100% and the Activity [29] was 75%.

Work on `CO[C@@H]1[C@H](OC(C)=O)CC[C@]2(CO2)[C@H]1/C(C)=N/OCc1ccccc1` yielded an EC50 [3] of 450 nM.

`CO[C@@H]1[C@H](OC(C)=O)CC[C@]2(CO2)[C@H]1[C@@]1(C)O[C@@H]1CC=C(C)C` was tested, and the EC50 [3] was 3 nM.
